Results published in PubChem BioAssay.
Activity calls are given as the source filed them.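 The calls were made as follows, unless noted: active = viability at or below 30% in both replicate assays; inconclusive = viability at or below 30% in just one of the two assays; inactive = the rest.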

Assays:
[1] = Her2 expression decrease, cell viability multiplex – SKBR3 breast tumor cells, AlphaScreen, ATP viability, primary screen (AID 461;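 active = Her2 level under about 52% in both replicate screens, with viability over 70% of control, limit read from the data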;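 as to Her2 level: lower value means less Her2 protein in the cells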;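 as to viability: percent of carrier control wells set as 100% viability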); conditions: SKBR3 Her2 protein level, 18-24 h, measured here: SKBR3 viability, ATP luminescence, at 10 µM
[2] = biological target: Receptor tyrosine-protein kinase erbB-2 (Homo sapiens) (UniProt P04626); assay: as above; conditions: 18-24 h, at 10 µM, stronger effect = lower value
[3] = reduced viability of SK-BR-3 breast cancer cells – cell-based, 24 h, human, pilot screen (AID 572;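 active = viability at or below 10% of carrier control in both of two separate runs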;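 also: compound exposure lasted between 18 and 24 h rather than exactly 24 h; 100% = carrier-treated control wells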); conditions: SK-BR-3 viability, CellTiter-Glo luminescence, at 10 µM, stronger effect = lower value
[4] = HUVEC growth inhibition – cell-based, human, primary screen (AID 575); conditions: HUVEC proliferation, CellTiter-Glo luminescence, 72 h; at 10 µM; stronger effect = lower value;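 also: 100% = median of untreated cell wells with 0.1% DMSO on each plate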
Method in brief: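 Assay system: primary human umbilical vein endothelial cells / Buffer or medium: endothelial basal medium with 2% FBS plus growth supplements / Compound dosing: one dose, 10 µM final, 0.1% DMSO / Timing: 72 h treatment at 37 °C / Signal: CTG luminescence / Benchmarks: 32 DMSO-only cell-control wells (high), 32 MePR drug-control wells (low) per plate / Plate: collagen-coated 384-well format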

[5] = H69AR cell proliferation blockers – human, duplicate replicates, primary screen (AID 580;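 active = viability at or under a set limit in both replicates, limit being median viability minus 3 SD, cut at about 48% in these data, passing the limit was not always enough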;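 also: 100% = mean luminescence of untreated wells and 0% = no signal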); conditions: H69AR lung tumor cells viability, ATP luminescence, 72 h; at 10 µM; stronger effect = lower value
[6] = MRP1 drug-resistance reversers in H69AR cells – cell-based, doxorubicin co-treatment, pilot screen (AID 601;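 active = viability loss from added drug above about 55%, and viability with drug at most 40%, in both replicates, limit read from the data, passing the limit was not always enough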); conditions: CellTiter-Glo, 72 h, at 10 µM; for differential viability (reversal): stronger effect = higher value
[7] = yeast transport mutant growth inhibition pilot in 384-well plates, post-Golgi transport modulator project (AID 636; in the data active = inhibition above about 31%); conditions: absorbance 615 nm, about 18 h, stronger effect = higher value
[8] = growth suppression of yeast trafficking mutant, preliminary HTS, modulators of trafficking downstream of Golgi apparatus project, 1536-format plate, OD 615 nm (AID 637; in the data active = inhibition above about 30%); conditions: yeast transport mutant growth, absorbance 615 nm, 18 h; stronger effect = higher value
[9] = H69AR cells + 2 uM doxorubicin, measured here: viability with 2 uM doxorubicin, stronger effect = lower value
[10] = H69AR cells, compound alone cytotoxicity

Chain of Receptor tyrosine-protein kinase erbB-2 (Homo sapiens) (P04626 whole entry, looked up): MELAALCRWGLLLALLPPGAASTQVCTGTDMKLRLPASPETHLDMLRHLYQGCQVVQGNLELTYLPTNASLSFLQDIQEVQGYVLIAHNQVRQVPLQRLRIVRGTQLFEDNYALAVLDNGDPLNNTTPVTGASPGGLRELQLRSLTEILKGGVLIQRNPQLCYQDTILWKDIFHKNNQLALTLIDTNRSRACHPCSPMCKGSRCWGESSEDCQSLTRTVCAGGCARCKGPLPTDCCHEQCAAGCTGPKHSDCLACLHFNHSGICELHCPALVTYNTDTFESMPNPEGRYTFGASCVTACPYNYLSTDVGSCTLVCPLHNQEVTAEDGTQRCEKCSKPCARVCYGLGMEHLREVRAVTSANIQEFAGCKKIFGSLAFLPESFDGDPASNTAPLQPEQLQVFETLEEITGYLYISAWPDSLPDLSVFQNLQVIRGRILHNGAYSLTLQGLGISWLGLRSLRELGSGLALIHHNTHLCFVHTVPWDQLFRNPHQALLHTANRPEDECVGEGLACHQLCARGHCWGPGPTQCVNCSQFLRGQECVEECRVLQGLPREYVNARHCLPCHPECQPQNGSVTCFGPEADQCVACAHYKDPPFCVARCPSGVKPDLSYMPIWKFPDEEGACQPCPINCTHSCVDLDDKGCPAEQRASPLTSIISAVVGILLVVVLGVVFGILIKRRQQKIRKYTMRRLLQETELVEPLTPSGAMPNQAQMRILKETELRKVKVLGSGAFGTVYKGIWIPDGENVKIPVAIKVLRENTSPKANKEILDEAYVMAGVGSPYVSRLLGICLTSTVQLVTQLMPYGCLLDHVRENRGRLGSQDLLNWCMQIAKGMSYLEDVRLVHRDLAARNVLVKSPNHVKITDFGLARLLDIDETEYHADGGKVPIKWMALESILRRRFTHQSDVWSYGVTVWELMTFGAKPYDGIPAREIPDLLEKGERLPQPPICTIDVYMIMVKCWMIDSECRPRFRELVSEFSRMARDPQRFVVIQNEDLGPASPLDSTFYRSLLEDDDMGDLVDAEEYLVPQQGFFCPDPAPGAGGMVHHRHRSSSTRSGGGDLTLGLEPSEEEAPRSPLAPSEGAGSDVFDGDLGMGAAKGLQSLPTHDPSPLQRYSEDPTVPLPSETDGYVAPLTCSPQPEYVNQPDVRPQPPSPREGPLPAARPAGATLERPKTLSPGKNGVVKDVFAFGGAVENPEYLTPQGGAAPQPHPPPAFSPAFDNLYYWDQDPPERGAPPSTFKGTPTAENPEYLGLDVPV

Row | SMILES | viability [1] [%] | Her2 level [2] | viability [3] | viability [4] | viability [5] | differential viability (reversal) ([6]; H69AR cells + 2 uM doxorubicin) | viability [6, 9] [%] | viability [6, 10] [%] | inhibition [7] | inhibition [8]
1 | N#CC1=C(N)Oc2n[nH]c(-c3cccs3)c2C1c1cccs1 (stereo not given) | 96.5 | 79.5% (inactive) | 96.5% (inactive) | 81.4% (inactive) | 83.8% (inactive) | -2.47% (inactive) | 86.3 | 83.8 | -3.73% (inactive) | -1.31% (inactive)
2 | CCN(CC)S(=O)(=O)c1ccc(F)cc1 | 116 | 106% (inactive) | 116% (inactive) | 98.7% (inactive) | 93% (inactive) | 5.97% (inactive) | 87.1 | 93 | -8.77% (inactive) | 4.13% (inactive)
3 | C=CCn1c2ccccc2c2nnc(SCC(=O)NC(C(=O)OC)C(C)C)nc21 (stereo not given) | 112 | 96% (inactive) | 112% (inactive) | 83.5% (inactive) | 76.8% (inactive) | 2.25% (inactive) | 74.5 | 76.8 | -3.12% (inactive) | -4.26% (inactive)
4 | CN(c1ccccc1)S(=O)(=O)c1ccc(C(=O)OCC(=O)N2CCOCC2)cc1 | 106 | 85.5% (inactive) | 106% (inactive) | 106% (inactive) | 111% (inactive) | 21.5% (inactive) | 89.4 | 111 | -5.41% (inactive) | 3.17% (inactive)
5 | COc1ccc(S(=O)(=O)N2CCN(C3CCCCCCC3)CC2)cc1 | 87.5 | 89.5% (inactive) | 87.5% (inactive) | 106% (inactive) | 93.9% (inactive) | -6.63% (inactive) | 100 | 93.9 | -2.11% (inactive) | -0.98% (inactive)
6 | CN(CC(=O)N1CCN(c2ccc(F)cc2)CC1)S(=O)(=O)c1ccc(F)cc1 | 97 | 95.5% (inactive) | 97% (inactive) | 88.4% (inactive) | 86.6% (inactive) | -7.95% (inactive) | 94.5 | 86.6 | -6.18% (inactive) | 5.25% (inactive)
7 | CCSc1nnc(NC(=O)CCNS(=O)(=O)c2cc(Br)cnc2N)s1 | 79.5 | 107% (inactive) | 79.5% (inactive) | 76.8% (inactive) | 107% (inactive) | 1.07% (inactive) | 106 | 107 | -1.04% (inactive) | -0.82% (inactive)
8 | Cc1ccc(C(=O)CSc2nnc(-c3cccnc3)n2N)cc1 | 104 | 89.5% (inactive) | 104% (inactive) | 68.9% (inactive) | 28.2% (active) | -49.2% (inactive) | 77.4 | 28.2 | -0.93% (inactive) | 0.97% (inactive)
9 | O=C(NCc1ccco1)c1csc(Nc2ccccc2Cl)n1 | 70.5 | 97.5% (inactive) | 70.5% (inactive) | 60.5% (inactive) | 78.2% (inactive) | -1.24% (inactive) | 79.4 | 78.2 | -8.24% (inactive) | -5.25% (inactive)
10 | CCCCOc1ccc(C(=O)Nn2cnnc2)cc1 | 95.5 | 87% (inactive) | 95.5% (inactive) | 84.5% (inactive) | 89.5% (inactive) | 0.185% (inactive) | 89.4 | 89.5 | -5% (inactive) | -2% (inactive)
11 | O=C(NCc1cccs1)c1cc2c(s1)-c1ccccc1OC2 | 96 | 91.5% (inactive) | 96% (inactive) | 76.8% (inactive) | 94.8% (inactive) | 5.04% (inactive) | 89.7 | 94.8 | -5.2% (inactive) | 3.77% (inactive)
12 | O=S(=O)(Nc1cccnc1)c1cc(Cl)ccc1Cl | 77.5 | 96% (inactive) | 77.5% (inactive) | 92.2% (inactive) | 82.8% (inactive) | -4.94% (inactive) | 87.7 | 82.8 | -1.03% (inactive) | -3% (inactive)
13 | COc1cc(OC)c(C2C(C#N)=C(N)OC3=C2C(=O)CC(C)(C)C3)cc1OC (stereo not given) | 85.5 | 106% (inactive) | 85.5% (inactive) | 61.9% (inactive) | 83.2% (inactive) | -1.53% (inactive) | 84.7 | 83.2 | 0.91% (inactive) | -9.02% (inactive)
14 | C=C(Cl)COC(=O)[C@H]1C2C=CC(C2)C1C(=O)O (stereo not given in full) | 99.5 | 120% (inactive) | 99.5% (inactive) | 106% (inactive) | 101% (inactive) | 3.48% (inactive) | 98 | 101 | -2.8% (inactive) | -6.67% (inactive)
